Measured values from ChEMBL document CHEMBL4428072, “Pharmacophore Model To Discover OX1 and OX2 Orexin Receptor Ligands” (J Med Chem, 2016).
The source made the active and inactive calls. The rule behind the calls is not given here.

Assays:
[1] = biological target: T1, Orexin/Hypocretin receptor type 1 (Homo sapiens, UniProt O43613); experiment: Antagonist activity at human OX1 receptor expressed in […] assessed as inhibition of orexin A-induced Ca2+ elevation after 30 mins in presence of orexin A by FLIPR calcium 4 assay; assay type: functional, cell-based
T1 sequence (O43613 whole entry): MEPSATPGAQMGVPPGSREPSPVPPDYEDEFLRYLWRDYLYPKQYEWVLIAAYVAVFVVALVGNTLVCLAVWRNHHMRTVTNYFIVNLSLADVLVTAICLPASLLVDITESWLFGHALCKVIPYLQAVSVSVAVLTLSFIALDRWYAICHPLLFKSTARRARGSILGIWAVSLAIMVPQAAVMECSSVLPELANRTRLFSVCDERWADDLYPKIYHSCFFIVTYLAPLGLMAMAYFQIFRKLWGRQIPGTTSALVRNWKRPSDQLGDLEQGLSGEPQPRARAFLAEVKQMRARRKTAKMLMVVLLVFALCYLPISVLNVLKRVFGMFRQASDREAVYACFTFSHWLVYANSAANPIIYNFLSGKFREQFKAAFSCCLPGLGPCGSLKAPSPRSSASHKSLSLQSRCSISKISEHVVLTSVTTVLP
Procedure, shortened: (§1)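 Functional inhibition in CHO-hOX1 or CHO-hOX2 cells. Antagonist (10 nM–100 μM, 10-fold series) preincubated 10 min at 37 °C, then 0.3 nM orexin-A added. Ca2+ measured with Calcium 4 dye at 485/525 nm. Ki derived from inhibition of the orexin-A response. Three independent experiments in quadruplicate; mean ± SEM.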

[2] = biological target: T2, Orexin/Hypocretin receptor type 1 (Homo sapiens) (UniProt O43613); experiment: Agonist activity at human OX1 receptor expressed in CHO cells assessed as induction of Ca2+ elevation at 5 uM after 30 mins by FLIPR calcium 4 assay relative to orexin-A; assay type: functional, cell-based
T2 sequence (whole entry): T1 sequence (O43613 whole entry)
Procedure, shortened: (§2)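 Screening in CHO-hOX1 or CHO-hOX2 cells loaded with Calcium 4 dye in HBM (137 mM NaCl, 20 mM Hepes, 1 mM CaCl2, pH 7.4) + probenecid. Fluorescence at 485/525 nm, 37 °C. 30 s baseline, compound added to 5 μM final and read for 120 s; the delayed response was read 30 min after addition for 30 s. Tested once in triplicate; % of full orexin-A activation.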

[3] = biological target: T3, Orexin receptor type 2 (Homo sapiens) (UniProt O43614); conditions: CHO, at 10 µM
T3 sequence (whole entry): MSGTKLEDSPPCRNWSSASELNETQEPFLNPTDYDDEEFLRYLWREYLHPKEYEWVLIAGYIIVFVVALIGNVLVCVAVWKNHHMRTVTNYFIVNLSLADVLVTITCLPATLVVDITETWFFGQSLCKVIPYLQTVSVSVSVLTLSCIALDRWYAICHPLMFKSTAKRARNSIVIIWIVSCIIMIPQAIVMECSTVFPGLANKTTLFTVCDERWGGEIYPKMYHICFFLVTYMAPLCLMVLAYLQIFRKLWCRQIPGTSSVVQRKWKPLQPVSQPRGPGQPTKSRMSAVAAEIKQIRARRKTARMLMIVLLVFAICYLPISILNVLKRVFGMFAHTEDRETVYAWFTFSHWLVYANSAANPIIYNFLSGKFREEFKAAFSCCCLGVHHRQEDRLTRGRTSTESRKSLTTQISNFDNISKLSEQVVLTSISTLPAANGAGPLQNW

[4] = biological target: T2, Orexin/Hypocretin receptor type 1 (Homo sapiens); experiment: Ratio of Ki for human OX1 receptor expressed in […] assessed as inhibition of orexin A-induced Ca2+ elevation to Ki for human OX1 receptor expressed in CHO cells by [125I]-orexin A displacement assay
[5] = biological target: T2, Orexin/Hypocretin receptor type 1 (Homo sapiens); experiment: Antagonist activity at human OX1 receptor expressed in CHO cells assessed as inhibition of orexin A-induced Ca2+ elevation at 5 uM after 30 mins by FLIPR calcium 4 assay; assay type: functional, cell-based
Procedure, shortened: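 Screening second round: after the 5 μM compound agonist read in CHO-hOX1 cells, 0.3 nM orexin-A was added at 30 s to all wells and the inhibition of the Ca2+ response was read by Calcium 4 fluorescence at 37 °C. Vehicle controls were included in each column. Tested once in triplicate.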

[6] = biological target: T4, Orexin receptor type 2 (Homo sapiens, UniProt O43614); experiment: Displacement of [125I]-orexin A from human OX2 receptor expressed in […] after 90 mins by scintillation counting
T4 sequence (O43614 whole entry): T3 sequence (whole entry)
Procedure, shortened: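 Intact CHO-hOX1 or CHO-hOX2 cells in HBM + 0.1% stripped BSA + 30 μM dyngo 4a, preincubated 10 min (10 μM antagonist used to define nonspecific binding). 0.05 nM [125I]-orexin-A added with compound (10 nM–100 μM, 10-fold series). Incubated 90 min at room temperature, wells dried, scintillation counted. At least three experiments; IC50/Ki by nonlinear fitting.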

[7] = biological target: T4, Orexin receptor type 2; experiment: Antagonist activity at human OX2 receptor expressed in […] assessed as inhibition of orexin A-induced Ca2+ elevation […] in presence of orexin A by FLIPR calcium 4 assay; assay type: functional, cell-based; procedure, shortened: as §1
[8] = biological target: T3, Orexin receptor type 2 (Homo sapiens); conditions: CHO, at 5 µM
[9] = biological target: T2, Orexin/Hypocretin receptor type 1 (Homo sapiens); experiment: Displacement of [125I]-orexin A from human OX1 receptor expressed in […] at 10 uM after 90 mins by scintillation counting
[10] = biological target: T3, Orexin receptor type 2 (Homo sapiens); experiment: Agonist activity at human OX2 receptor expressed in CHO cells assessed as induction of Ca2+ elevation at 10 uM after 30 mins in presence of TCS-1102 by FLIPR calcium 4 assay relative to orexin-A; assay type: functional, cell-based
Procedure, shortened: (§3)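 Agonist Ca2+ read in CHO-hOX1 or CHO-hOX2 cells loaded with Calcium 4 dye at 37 °C. Compound at 10 μM was added with or without 10 μM orexin antagonist to define the receptor-specific response. Expressed as % of full orexin-A response, taken from orexin-A concentration–response curves run in each experiment.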

[11] = tested on: CHO; experiment: Induction Ca2+ levels in CHO cells at 1 uM by FLIPR calcium 4 assay; assay type: functional, cell-based; conditions: Cricetulus griseus
Procedure, shortened: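 Control CHO cells lacking orexin receptors, loaded with Calcium 4 dye in HBM + probenecid for 60 min at 37 °C. Compound added (1 and 10 μM) and the Ca2+ fluorescence response read at 485/525 nm at 37 °C.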

[12] = biological target: T3, Orexin receptor type 2 (Homo sapiens); experiment: Agonist activity at human OX2 receptor expressed in […] assessed as induction of Ca2+ elevation at 10 uM after 30 mins by FLIPR back ground response; assay type: functional, cell-based
Procedure, shortened: (§4)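 CHO-hOX1 or CHO-hOX2 cells plated overnight at 1.5 × 10^4 cells/well, loaded with Calcium 4 dye in HBM + probenecid for 60 min at 37 °C. Fluorescence read at 485/525 nm, 37 °C. 30 s baseline, then compound at 10 μM (tested twice in validation; thrice at 1 and 10 μM in quadruplicate in characterization). Response expressed as % of orexin-A maximal response; background response measured within each experiment.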

[13] = biological target: T2, Orexin/Hypocretin receptor type 1 (Homo sapiens); experiment: Agonist activity at human OX1 receptor expressed in CHO cells assessed as induction of Ca2+ elevation at 5 uM after 2 mins by FLIPR calcium 4 assay relative to orexin-A; assay type: functional, cell-based; procedure, shortened: as §2
[14] = biological target: T2, Orexin/Hypocretin receptor type 1 (Homo sapiens); experiment: Agonist activity at human OX1 receptor expressed in […] assessed as induction of Ca2+ elevation at 10 uM after 30 mins by FLIPR calcium 4 assay relative to orexin-A; assay type: functional, cell-based; procedure, shortened: as §4
[15] = biological target: T3, Orexin receptor type 2 (Homo sapiens); experiment: Agonist activity at human OX2 receptor expressed in CHO cells assessed as induction of Ca2+ elevation at 5 uM after 2 mins by FLIPR calcium 4 assay relative to orexin-A; assay type: functional, cell-based; procedure, shortened: as §2
[16] = biological target: T2, Orexin/Hypocretin receptor type 1 (Homo sapiens); experiment: Agonist activity at human OX1 receptor expressed in […] assessed as induction of Ca2+ elevation at 10 uM after 30 mins by FLIPR back ground response; assay type: functional, cell-based; procedure, shortened: as §4
[17] = species on record: Homo sapiens; experiment: Ratio of Ki for human OX1 receptor expressed in CHO cells to Ki for human OX2 receptor expressed in CHO cells by Ca2+ elevation based assay; assay type: cell-based; procedure, shortened: as §1
[18] = biological target: T3, Orexin receptor type 2 (Homo sapiens); experiment: Agonist activity at human OX2 receptor expressed in […] assessed as induction of Ca2+ elevation at 10 uM after 30 mins by FLIPR calcium 4 assay relative to orexin-A; assay type: functional, cell-based; procedure, shortened: as §4
[19] = biological target: T2, Orexin/Hypocretin receptor type 1 (Homo sapiens); experiment: Agonist activity at human OX1 receptor expressed in CHO cells assessed as induction of Ca2+ elevation at 10 uM after 30 mins in presence of TCS-1102 by FLIPR calcium 4 assay relative to orexin-A; assay type: functional, cell-based; procedure, shortened: as §3

Row | Compound | Ki [1] | Activity [2] | inhibition [3] | Ratio Ki [4] | inhibition [5] | IC50 [6] | Ki [6] | Ki [7] | inhibition [8] | inhibition [9] | Activity [10] | Activity [11] | fold change (FC) [12] | Activity [13] | Activity [14] | Activity [15] | fold change (FC) [16] | Ratio Ki [17] | Activity [18] | Activity [19]
1 | C=CCN1C(=O)C2(Nc3ccccc3C(=O)N2c2ccccc2OC)c2ccccc21 (stereo unspecified) | 21.6 µM | Active | > 50% | 2 to 9 | > 20% | 0.7 µM | 1 µM | 1.2 µM | > 20% | > 50% |  |  |  |  |  |  |  |  |  | 
2 | COc1ccc(Nc2nc(NCc3ccco3)nc(N/N=C\c3cc(Br)c(O)c(Br)c3)n2)cc1 |  | Active | 20 to 40% |  |  |  |  |  |  | 20 to 40% | 3.5% | inactive | 1.4 to 2.2 | Active | 2.7% | Active | 1.9 |  |  | 
3 | COc1ccc(N(CC(=O)NC(C)c2ccccc2)S(=O)(=O)c2ccc(OC)c(OC)c2)cc1 (stereo unspecified) | 46.7 µM | Active | > 50% | 2 to 9 | > 20% | 0.07 µM | 0.1 µM | 0.1 µM | > 20% | > 50% |  |  |  |  |  |  |  | 50 |  | 
4 | Cc1cccc2c1[nH]c1nc(N/N=C\c3c4ccccc4cc4ccccc34)nnc12 | 16.2 µM | Active |  |  | > 20% |  |  |  |  | > 50% |  |  |  |  |  |  |  |  |  | 
5 | CC(/C=C/c1ccccc1)=N/Nc1nc(Nc2ccccc2)nc(-n2nc(C)cc2C)n1 |  | Active | 20 to 40% |  |  | 11.8 µM | 17.8 µM |  |  | 20 to 40% |  | inactive | 1.4 to 2.2 | Active | 5.4% | Active | 2.8 |  | 1 to 3.7% | 2.1%
6 | CCOC(=O)c1c(NC(=O)C(C)Sc2nnc(CNC(=O)c3cc(OC)cc(OC)c3)n2-c2ccccc2OC)sc2c1CCC2 (stereo unspecified) | 7 µM | Active | > 50% | 2 to 9 | > 20% | 0.7 µM | 1.1 µM | 1 µM | > 20% | > 50% |  |  |  |  |  |  |  |  |  | 
7 | Cc1ccc(C(O)(C(=O)NNc2cc(Cl)ccc2Cl)c2ccc(C)cc2)cc1 | 10.3 µM | Active | > 50% | 2 to 9 | > 20% | 0.8 µM | 1.3 µM | 1.7 µM | > 20% | > 50% |  |  |  |  |  |  |  |  |  | 
8 | COc1ccc(CCNC(=O)Cn2c(-c3nonc3N)nc3ccccc32)cc1OC | 13.1 µM | Active | > 50% | 2 to 9 | > 20% | 0.5 µM | 0.8 µM | 0.9 µM | > 20% | > 50% |  |  |  |  |  |  |  |  |  | 
9 | COc1ccccc1OCCNC[C@@H](O)COc1cccc2[nH]c3ccccc3c12 [(R)-Carvedilol] |  | Active | > 70% |  |  | 0.9 µM | 1.4 µM |  |  | > 70% |  | inactive | 1.4 to 2.2 | Active | 6.3% | Active | 3.3 |  | 1 to 3.7% | 
10 | O=C(CSc1nnc(-c2cccs2)n1Cc1ccco1)Nc1ccc2c(c1)OCCO2 | 6 µM | Active | > 50% | 2 to 9 | > 20% | 0.13 µM | 0.2 µM | 0.3 µM | > 20% | > 50% |  |  |  |  |  |  |  | 20 |  | 
